# Screening data as filed in PubChem BioAssay.
# The list is not random: actives were taken first. Their share in the collection is about 1.5%.
# SIRT5 inh: blocks human SIRT5 desuccinylation of peptide; Purified SirT5, succinyl-peptide AMC, trypsin-coupled fluorescence; AID 652115; actives 1.1% (n = 330,000); inhibition, % at 15 µM; in the data active = inhibition above about 15%
# Target sequence (Q9NXA8 whole entry, looked up): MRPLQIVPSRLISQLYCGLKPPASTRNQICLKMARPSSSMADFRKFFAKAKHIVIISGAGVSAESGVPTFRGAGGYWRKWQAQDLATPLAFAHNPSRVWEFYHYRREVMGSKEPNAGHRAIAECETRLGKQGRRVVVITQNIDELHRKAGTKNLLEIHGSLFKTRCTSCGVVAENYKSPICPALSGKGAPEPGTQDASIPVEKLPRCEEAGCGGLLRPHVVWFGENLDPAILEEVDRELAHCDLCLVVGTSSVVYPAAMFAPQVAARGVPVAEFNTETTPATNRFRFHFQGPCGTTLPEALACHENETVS
# S100A4 MyoIIA: blocks human S100A4 binding to myosin IIA peptide | P26447 | S100A4/TAMRA-MyoIIA peptide fluorescence polarization | inhibition, % at 10.7 µM | actives 0.14% (n = 360,000) | AID 652163;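 active = mean inhibition of at least 70% across replicates, with every replicate also reaching that level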
# Target sequence (P26447 whole entry, looked up): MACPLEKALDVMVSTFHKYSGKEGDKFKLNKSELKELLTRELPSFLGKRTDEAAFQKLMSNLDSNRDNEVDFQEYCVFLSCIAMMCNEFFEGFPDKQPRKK
#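 assay system = human S100A4 monomer with TAMRA-labelled myosin IIA peptide | also added = labelled myosin peptide probe, 5 nM | incubation = 5 min between mix addition and reading | control set = DMSO and TFP controls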
# PKA-R2B act: activators of human PKA-R2B complex; AID 504700; PKA-R2B holoenzyme dissociation, Cy5-IP20 fluorescence polarization; R2B truncated from residue 108, S112A mutant; 0% DMSO only, 100% 113 µM cGMP; P22694+P31323; activation, % at 11.4 µM; actives 0.079% (n = 340,000);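 active = activation above a cutoff set at the mean over all compounds plus 3 SD, cut at about 18% in these data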;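 note: higher means more holoenzyme dissociation and a rise in polarization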
# CRFBP-R2 block: CRF-BP/CRF-R2 complex antagonism; HEK293 CRF-R2/CRF-BP, CRF-induced calcium fluorescence; inhibition, % at 11.8 µM; actives 0.59% (n = 350,000); AID 588475;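 active = inhibition of the ligand-induced calcium signal above about 50% at the single tested concentration, limit read from the data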
# PKA-R1A activ: activates the PKA-R1A holoenzyme complex; PKA-R1A dissociation, Cy5-IP20 fluorescence polarization; scaled: DMSO 0%, 113 µM cGMP 100%; P00514+P68181; AID 504707; actives 0.083% (n = 340,000); activation, % at 11.4 µM;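 active = percent activation above the mean of all tested compounds plus 3 SD, cut at about 19% in these data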;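 note: higher means more PKAc released from R1A so a rise in polarization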
# Active calls of the source: *; . = no result shown; ! = a repeat was not active.
SMILES,SIRT5 inh,S100A4 MyoIIA,PKA-R2B act,CRFBP-R2 block,PKA-R1A activ
CCOC(=O)C1=NOC(COc2ccccc2C=O)C1 (stereo not drawn),23*,3,4,17,-2
COc1ccc(C=C2OC(=O)C(C(C)=O)=C2O)cc1,11,-11,-5,18,-4
CC1CCCCN1CCCNC(=O)Cn1c(=O)c2cccn2c2ccccc21 (stereo not drawn),21*,-4,-9,-1,2
O=C(NCc1ccc(F)cc1)[C@H]1[C@H](CO)[C@H]2Cn3c(cccc3=O)[C@@H]1N2C(=O)Cc1ccccn1,-2,5,.,.,.
C[C@H](CO)N1C[C@H](C)[C@H](CN(C)S(=O)(=O)c2ccc(F)cc2)Oc2cc(-c3cccc(F)c3)ccc2S1(=O)=O,13,-50,.,.,.
CCNC(=O)C[C@H]1CC[C@@H]2[C@@H](COc3ccc(NC(=O)Nc4ccc(F)cc4)cc3C(=O)N2C)O1,0,-7,.,.,.
O=C(NCCc1ccccc1)[C@@H]1[C@@H](CO)[C@@H]2Cn3c(cccc3=O)[C@H]1N2C(=O)C1CCCC1,-1,-5,.,.,.
Cc1ccc(S(=O)(=O)N(C)C[C@@H]2OCCCC[C@H](C)Oc3ccc(NS(=O)(=O)c4ccc(Cl)cc4)cc3C(=O)N([C@@H](C)CO)C[C@@H]2C)cc1,22*,-15,.,.,.
CCOC(=O)c1nn(-c2ccccc2)cc1O,28*,-6,1,2,-8
N#C[C@@H]1[C@H](c2ccccc2-c2ccccc2F)[C@@H](CO)N1C(=O)c1cccc(F)c1,18*,-13,.,.,.
O=C(Nc1cccc(S(=O)(=O)C(F)F)c1)c1ccc(S(=O)(=O)N2CCCCC2)cc1,-2,6,0,-47,0
C[C@H](CO)N1C[C@H](C)[C@H](CN(C)C(=O)Nc2ccc(C(F)(F)F)cc2)OCCCC[C@H](C)Oc2ccc(NS(=O)(=O)c3ccc(F)cc3)cc2C1=O,0,-1,.,.,.
C/C(=N\NC(=S)NCc1ccccc1)c1ccccc1,-3,-2,1,6,-5
COc1ccccc1-c1ccc2c(c1)[C@H]1[C@H](CCN1S(=O)(=O)c1cn(C)cn1)[C@H](CO)N2,3,-12,.,.,.
COc1cccc(NC(=O)N(C)C[C@@H]2Oc3cc(C#Cc4ccccc4)ccc3S(=O)(=O)N([C@H](C)CO)C[C@H]2C)c1,19*,-18,.,.,.
CO[C@H]1CN(C)C(=O)c2cc(NC(=O)c3nc4ccccc4s3)ccc2OC[C@H](C)N(Cc2cncnc2)C[C@@H]1C,15*,.,.,.,.
Cc1noc(C)c1NC(=O)Nc1ccc2c(c1)C(=O)N([C@H](C)CO)C[C@H](C)[C@H](CN(C)C(=O)c1ccccc1)OCCCC[C@@H](C)O2,-5,-9,.,.,.
CC(C)C(NS(=O)(=O)c1ccc2c(c1)Cc1cc(S(=O)(=O)NC(C(=O)O)C(C)C)ccc1-2)C(=O)O (stereo not drawn),25*,0,-2,3,4
CC(=O)Nc1ccc(S(=O)(=O)/N=C2/NC(=O)/C(=C\c3ccco3)S2)cc1,15*,-11,5,-5,-4
COc1ccc(NC(=O)CN(c2ccc(Cl)cc2)S(C)(=O)=O)cc1OC,25*,3,-10,-9,-3
CC(Sc1nnnn1-c1ccccc1)C(=O)Nc1ccccc1-c1ccccc1 (stereo not drawn),.,.,2,54*,-4
CC(C)NC(=O)N(C)C[C@@H]1Oc2ccc(NC(=O)Cc3cn(C)c4ccccc34)cc2C(=O)N([C@H](C)CO)C[C@H]1C,2,-8,.,.,.
Cc1ccccc1S(=O)(=O)NCC[C@H]1CC[C@H](NC(=O)C2CCC2)[C@H](CO)O1,4,102*,.,.,.
C[C@@H]1CN([C@@H](C)CO)C(=O)c2cc(NC(=O)Nc3ccccc3)ccc2O[C@@H](C)CCCCO[C@H]1CN(C)S(=O)(=O)c1ccc(F)cc1,-2,-2,.,.,.
CCCc1cn(CC[C@@H]2CC[C@H](NC(=O)C3CCCC3)[C@H](CO)O2)nn1,7,116*,.,.,.
SMILES,SIRT5 inh,S100A4 MyoIIA,PKA-R2B act,CRFBP-R2 block,PKA-R1A activ
C[C@@H]1CN([C@@H](C)CO)C(=O)Cc2cc(NS(=O)(=O)c3ccc(F)cc3)ccc2O[C@H]1CN(C)Cc1ccc(C(F)(F)F)cc1,36*,-9,.,.,.
CC(=O)Nc1ccc(S(=O)(=O)Nc2nc3ccccc3nc2Nc2cccc(O)c2)cc1,5,-2,-3,4,-4
COc1ccc(S(=O)(=O)N[C@H]2CC[C@H](CC(=O)O)O[C@@H]2CO)cc1,2,-9,.,.,.
COc1ccc(S(=O)(=O)N(C)C[C@H]2Oc3c(NC(=O)NC(C)C)cccc3C(=O)N([C@@H](C)CO)C[C@H]2C)cc1,0,8,.,.,.
C[C@H](O)C#Cc1cnc2c(c1)C(=O)N([C@H](C)CO)C[C@H](C)[C@H](CN(C)C(=O)Nc1ccc(C(F)(F)F)cc1)O2,2,-6,.,.,.
COc1cc(C2C(C(=O)c3ccco3)=C(O)C(=O)N2c2cc(C)on2)cc(Br)c1O (stereo not drawn),.,.,4,80*,-1
O=C(O)/C=C\C(=O)Nc1ccc(Oc2ccccc2)cc1,.,.,3,-3,5
COc1ccc(-n2c(CN3CCN(Cc4ccccc4)CC3)nc3ccc([N+](=O)[O-])cc3c2=O)c(OC)c1,35*,0,-5,8,-6
COc1ccc2c3c([nH]c2c1)[C@@H](CO)N(Cc1ccncc1)CC31CCN(C(=O)CN(C)C)CC1,-8,-13,.,.,.
CC=Cc1ccc2n(c1=O)C[C@H]1[C@H](CO)[C@@H](C(=O)NC3CCC3)N(Cc3ccncc3)[C@@H]21 (mixture of isomers),-2,-5,.,.,.
COc1ccc(NC(=O)N(C)C[C@@H]2Oc3ncccc3C(=O)N([C@H](C)CO)C[C@@H]2C)cc1,-1,1,.,.,.
C=CCN1C(=O)/C(=C/c2ccc(OC(C)=O)c(OCC)c2[N+](=O)[O-])SC1=S,0,-4,-4,59*,-6
COc1ccc(Cl)cc1NC(=O)CSc1nnc(Cc2ccc(C)cc2)c(=O)[nH]1,3,-5,-13,32,-8
Cc1ccc(S(=O)(=O)N(C)C[C@H]2OCCCC[C@@H](C)Oc3ccc(NS(=O)(=O)c4ccc(Cl)cc4)cc3C(=O)N([C@H](C)CO)C[C@@H]2C)cc1,17*,0,.,.,.
NC(=S)N/N=C/c1ccccc1OC(=O)/C=C/c1ccccc1,-13,-6,-3,124*,-1
C[C@H](CO)N1C[C@H](C)[C@H](CN(C)Cc2ccc(Oc3ccccc3)cc2)Oc2ccc(NS(=O)(=O)c3ccccc3)cc2C1=O,14,-1,.,.,.
Nc1c(C=C2C=CC(=O)C=C2)c(=O)nc2sc(CC(=O)N3CCOCC3)nn12,23*,-5,-3,8,-17
Cc1cc(C)n(-c2ccc(C(=O)Oc3ccc4c(c3)OCO4)cc2)n1,.,.,-6,73*,2
COc1ccccc1N1CCN(CC(=O)Nc2ccc3c(c2)OCCO3)CC1,31*,-4,9,-6,5
C[C@@H]1CN([C@H](C)CO)C(=O)c2cccc(NC(=O)C3CC3)c2O[C@@H]1CN(C)Cc1ccc2c(c1)OCO2,0,-7,.,.,.
C[C@@H]1CCCCO[C@@H](CN(C)C(=O)Nc2cccc3ccccc23)[C@H](C)CN([C@@H](C)CO)C(=O)c2cc(NC(=O)C3CCCCC3)ccc2O1,3,117*,.,.,.
O=S(=O)(Nc1cc(Cl)ccc1-n1cncn1)c1ccccc1Cl,1,1,-7,106*,4
O=C1O[C@@H](Cc2ccccc2)[C@H]2[C@@H]3C=CCCC=C3CN2C12CCCC2,2,-8,.,.,.
CCOC(=O)CSc1nc2cc(OCC)ccc2cc1C#N,21*,-3,5,-11,-7
COc1ccc(S(=O)(=O)N(C)C[C@H]2OCCCC[C@H](C)Oc3ccc(NC(=O)Cc4ccccc4)cc3C(=O)N([C@@H](C)CO)C[C@@H]2C)cc1,5,-1,.,.,.
COc1ccc(NC(=O)N(C)C[C@@H]2Oc3ccc(N(C)C)cc3C(=O)N([C@H](C)CO)C[C@@H]2C)cc1,0,35,.,.,.
